Results taken from ChEMBL document CHEMBL4513216, “Probing the Open Global Health Chemical Diversity Library for Multistage-Active Starting Points for Next-Generation Antimalarials” (ACS Infect Dis, 2020).

Assay: Toxicity liver stage against HepG2, at 10uM
Assay type: cell-based
Parameters: test concentration 10 uM, cell line HepG2-A16-CD81EGFP
Settings: human, HepG2-A16-CD81EGFP cells; read-out: INHIBITION
Procedure, shortened: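 Uninfected HepG2-A16-CD81EGFP cells, 3 × 10^3 per well, 1536-well, plated on prespotted compound at 10 μM final, parasite-free screening media added to match infected plates; puromycin 10 μM positive, DMSO 0.5% negative; run in parallel with 48 h PbLuc assay at 37 °C, 5% CO2; viability by CellTiter-Glo luminescence, normalized to controls.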

SMILES	cytotoxicity at 10 µM [%]
COc1cc(NC(=O)N2CCCC2c2ccco2)cc(OC)c1 (stereo unspecified)	4.65
COc1ccc2c(ccn2CCC(=O)N[C@H](C(=O)O)C(C)C)c1	5.98
COc1ccc(C2CC(=O)Oc3cc(C)[nH]c(=O)c32)c(OC)c1 (stereo unspecified)	-3.4
Cn1cc(NC(=O)C2CC(=O)N(c3n[nH]c4cccc(F)c34)C2)cn1 (stereo unspecified)	4.59
COc1ccc(C)cc1NC(=O)Nc1cnc(N2CCCC2)nc1	6.62
Cc1noc(C)c1S(=O)(=O)N1CCC(Oc2ccccn2)CC1	0.67
O=C(c1ccccn1)N1CCC(S(=O)(=O)c2ccccc2)C1 (stereo unspecified)	3.26
Cc1nc(N2CCOCC2)nc(C)c1NC(=O)c1ccco1	1.9
CCS(=O)(=O)N1CCC2(CN(c3cc(OC)ncn3)C2)C1	0.325
O=C1[C@@H]2CCN(CC3CC3)C[C@@H]2OCCN1c1cccnc1	8.1
O=C(c1ncn2c1CNS(=O)(=O)c1ccccc1-2)N1CCOCC1	8.28
CN(C)C(=O)N1CCCC2(CCN(Cc3ccncc3)C2)C1 (stereo unspecified)	7.61
O=c1cc(Cn2ccnc2)nc2n1CCCN(CC1CCOCC1)C2	12.7
CCS(=O)(=O)N1CCO[C@H]2[C@H](OCC3CCCC3)CC[C@@H]21	-9.6
CCN1CCC2(CC1)CC(Nc1ncccn1)CO2 (stereo unspecified)	-21.6
CC(C(=O)N1CCOCC1)n1cc(Br)cn1 (stereo unspecified)	14.1
Cc1cccc(C)c1-n1nnnc1C1(NCc2ccco2)CCCC1	12.9
Cn1nc(C(=O)NCc2ccccc2C(F)(F)F)c2c1CCS(=O)(=O)C2	5.37
CCCc1nc(NCC(=O)N2CCOCC2)c2c(n1)c(C)nn2CC	12.2
COc1ccc(C2=NOC(CC#N)C2)cc1 (stereo unspecified)	1.52
O=C(O)c1cnc(N2CCCC2)nc1COc1ccc(F)cc1	-1.14
CC(C)C(=O)NC(Cc1cc(N(C)C)nc(C2CC2)n1)c1ccccc1 (stereo unspecified)	3.37
Cc1ocnc1C(=O)N(C)[C@@H]1CC[C@@H](n2ccnc2C)[C@@H]1O	0.642

SMILES	cytotoxicity at 10 µM [%]
Cc1csc(C(Cc2cccs2)NCc2cc3c(cc2C)OCO3)n1 (stereo unspecified)	-8.9
COc1ccc(CC(=O)N2CCCC2c2nc(C)c(C)c(O)n2)cc1 (stereo unspecified)	-17.7
Cc1nc2ccc(C(=O)N3C[C@@H](O)[C@H](N4CCN(C)CC4)C3)cc2[nH]1	-27.5
CCCN(C(=O)c1ccncc1)c1nc2c(s1)CCc1c-2cnn1C	-14.6
Cc1nc2c(c(=O)[nH]1)CCN(C(=O)c1cccc3nccnc13)C2	-16.8
O=C(c1cccnc1)N1CCc2c(nc(N3CCCC3)[nH]c2=O)C1	4.51
CCCC(=O)NCCc1cc(N2CCN(C(C)=O)CC2)nc(C2CC2)n1	-28.2
Cc1cccnc1CN1CCCCC1c1ccn2ccnc2n1 (stereo unspecified)	0.498
CCc1nccn1-c1cncc(C2CCCN2Cc2ccccc2)n1 (stereo unspecified)	-1.17
CCCn1cc(CN2CCC(c3[nH]ncc3S(C)(=O)=O)C2)cn1 (stereo unspecified)	4.27
CNC(=O)c1ccc(CN2CCN(C3=NCC(C)(C)S3)CC2)cc1	14.3
Cc1oc(-c2ccco2)nc1CN1CCc2cncnc2C1	2.44
COCCCN1Cc2cccc(NC(=O)c3cc(F)cc(F)c3)c2C1	2.28
Cc1ncccc1CNC(CCO)C1CCCCC1 (stereo unspecified)	-41.8
CN(CCN1CCN(c2ccccc2)CC1)C(=O)Nc1ccccn1	6.37
COc1ccc(C(=O)NC2CCN(c3ncccn3)CC2)cc1F	-17.8
N#CC1(NC(=O)c2cc(Cl)ccc2OC(F)F)CCOCC1	7.48
COC(=O)N1CCCC(C(=O)Nc2ccccc2CN2CCCC2)C1 (stereo unspecified)	-9.07
N#Cc1ccc(N2CCC(OCCc3ccccc3)CC2)nc1	-9.67
CCOC(=O)NC(CNC(=O)c1cccc(C)n1)CC(C)C (stereo unspecified)	6.17
Cc1nc(C2CCCN(C(=O)c3csc(C)n3)C2)no1 (stereo unspecified)	7.04
Cc1n[nH]c(C2CN(C(=O)c3ccc4c(c3)CCCC4)CCO2)n1 (stereo unspecified)	-10.8
CN1N=C(C(=O)N(Cc2ccco2)C2CCCC2)CCC1=O	-144

SMILES	cytotoxicity at 10 µM [%]
CCc1nccn1C1CCCN(C(=O)c2ccc(N(C)C)nn2)C1 (stereo unspecified)	3.19
Cc1n[nH]c(C)c1NC(=O)C1CCCN(C(=O)NCC(C)C)C1 (stereo unspecified)	11
Cc1ccc(CN(C(=O)NCCNC(=O)c2cccnc2)C(C)C)o1	-6.06
CCC(C)(C)NC(=O)CN(Cc1cccc(O)c1)C1CCC(O)CC1 (stereo unspecified)	-2.22
N#Cc1cc(Br)ccc1NC1CCN(CC(N)=O)CC1	5.23
Cc1cnn(CC2CCCN2C(=O)c2sccc2C#N)c1 (stereo unspecified)	12.3
Cc1noc(C)c1CC(=O)NCC(C)N1CCOCC1 (stereo unspecified)	-52
O=C(Cc1ccccc1Cl)Nc1ccn(CCN2CCOCC2)n1	-5.44
Cc1cc(CCC(=O)NCc2nccn2C)ccc1Br	2.95
CN1CCN(CC(=O)NCc2ccco2)Cc2ccccc21	-3.81
COc1ccc(OCCN(C)c2cc(C)nc(N)n2)cc1	49.5
O=C(CN(CC(O)c1ccc(F)cc1)C1CC1)NC(C1CC1)C1CC1 (stereo unspecified)	11.8
O=C(Nc1ccccc1)c1ccc(NCc2ccccc2CO)nn1	4.34
COCC(C)NC(=O)CSc1ccc(F)c(Cl)c1 (stereo unspecified)	-48
O=S(=O)(Cc1ccc(F)cc1F)NCCOc1cccnc1	-45.9
CN(Cc1cnccn1)c1cncc(Br)c1	-8.46
OC(CNC1CCOCC1)c1cccc(OCc2ccccc2)c1 (stereo unspecified)	-10.3
O=C(c1ccco1)N1CCCC2(C1)CN(c1nncs1)CCO2 (stereo unspecified)	-99.3
CC(=O)N1CCO[C@@H]2CN(S(=O)(=O)c3ccc(F)cc3)CC[C@@H]2C1	13.7
O=C(c1cnccn1)N1CCc2onc(CN3CCOCC3)c2C1	9.47
Cn1c2c(ccc1=O)CC(NS(C)(=O)=O)CC2 (stereo unspecified)	3.99
O=C1NCCN(CC2CC2)C12CCN(Cc1ccco1)CC2	2.55
CNC(=O)Cc1cc2nccc(-c3c(OC)cccc3OC)n2n1	-10.4

SMILES	cytotoxicity at 10 µM [%]
CCOC(=O)c1coc(N2CCC(N3CCC(O)CC3)CC2)n1	6.41
CN(Cc1nncn1C)C(=O)c1cc(COc2ccccc2)[nH]n1	9.23
Cc1cnc(C(=O)N2CCCCC2c2ccc(CN(C)C)cc2)cn1 (stereo unspecified)	-2.46
Cc1cc(NC2CCN(CC3CCCO3)CC2)n2nc(C)c(C)c2n1 (stereo unspecified)	8.96
COCCN(Cc1ccncc1)C(=O)C1COc2ccccc2C1 (stereo unspecified)	6.77
CCN1CC(C(=O)NCCCc2nc(C)c(C)s2)CC1=O (stereo unspecified)	-7.03
c1cc(CN2CCC(c3ccncc3)CC2)cc(Cn2cccn2)c1	-10.1
Cc1cc(NC(=O)c2ccc(N3CCOCC3)c(C)c2)[nH]n1	-35.1
CSCCCN(CCN1CCOCC1)Cc1ccco1	8.05
NCC1CN(Cc2cn(CCC(N)=O)c3ccccc23)CCO1 (stereo unspecified)	4.01
CCOC(=O)c1coc(N2CCN(C(=O)c3cccc(OC)c3)CC2)n1	8.15
Cc1ncnc(N2CCN(C(=O)C3CC4(CCNCC4)CN3)CC2)c1C (stereo unspecified)	-14.7
Cc1nc(CCNC(=O)C2CC(=O)N(C(C)(C)C)C2)sc1Cl (stereo unspecified)	16.8
COc1ccc(OC)c(-n2c(COC(C)C)n[nH]c2=O)c1	7.78
O=C(COCC1CCCCO1)N1CCN(Cc2ccccc2F)C(=O)C1 (stereo unspecified)	3.15
CC(C)N1CCOC(Cc2nn3c(Cc4ccccc4)nnc3s2)C1 (stereo unspecified)	-6.53
CCS(=O)(=O)CCNCc1cc(O)c2cc(C)cc(C)c2n1	1.36
CCc1cnc(C)nc1N1CCN(C(N)=O)CC1	-46.3
COc1ccc(OC)c(C2CCN(Cc3nc(C)n4ccccc34)C2)c1 (stereo unspecified)	-8.66
Cc1cnn(CCNCC(=O)NCCOc2ccc(F)cc2)c1	-4.45
CCc1nccn1C1CCCN(C(=O)COCC(F)(F)F)C1 (stereo unspecified)	-9.74
Cc1ccc(C(=O)N2CCC(Oc3cccc(C)c3C)CC2)c(=O)[nH]1	-6.48
CC(C)NC(=O)CN1CCC(c2cccc(F)c2)C1 (stereo unspecified)	0.103

SMILES	cytotoxicity at 10 µM [%]
Cc1cc(NC(=O)NCC(c2ccc(C)o2)N2CCOCC2)n(C)n1 (stereo unspecified)	-32.5
c1ccc(-c2noc(CCCN3CCCC3Cn3cccn3)n2)cc1 (stereo unspecified)	-13
COc1cccc(COCC(=O)N2CCCC(c3ccn[nH]3)C2)c1 (stereo unspecified)	-20.9
Cc1cnn(CCNCC(O)COc2ccc(Cl)cc2)c1 (stereo unspecified)	-12.6
CN(Cc1ccsc1)C(=O)Nc1ccc(S(C)(=O)=O)nc1	3.28
CCn1cnnc1CNC(=O)NCC(c1cccs1)N1CCCC1 (stereo unspecified)	-7.72
COc1ccccc1CCN(C)C(=O)NC(C)c1nncn1C (stereo unspecified)	-1.88
O=C(c1csc(Br)c1)N1CCCC(n2ccnc2)C1 (stereo unspecified)	3.51
CS(=O)(=O)c1ccc(-c2cnc(C3CCCN3)cn2)cc1 (stereo unspecified)	-1.71
Cc1ccc([C@]2(O)CC[C@H]3CN(Cc4cc(C)c(O)c(C)c4)C[C@H]32)nc1	-6.72
Cc1cc(C)nc(Nc2cc(C3CCCN(C)C3)nc(C)n2)n1 (stereo unspecified)	-5.12
c1csc(CN2CCn3c(Cn4cncn4)cnc3C2)n1	-5.97
CN1CC(=O)N(c2ccsc2)CC12CCN(C(=O)c1ccccc1)C2 (stereo unspecified)	-0.516
COCCN1CCC2(CC1)CC(NCc1ccc(C)s1)c1ccccc12 (stereo unspecified)	-121
CNC(=O)[C@H]1CC[C@@H]2[C@@H](CCN2CCOCc2ccccc2)O1	-109
CCS(=O)(=O)N1CCCC2(COCCN(c3cnccn3)C2)C1 (stereo unspecified)	10.2
Cc1nc(COCC2CN(C(=O)N(C)C)Cc3nccn3C2)cs1 (stereo unspecified)	4.48
COc1cccc(-c2ncc(CN3CC[C@@H]4CC[C@H](C3)N4)s2)c1	-12.4
Cn1ccc(NC(=O)CN2C[C@@H]3CC[C@H]2CN(Cc2ccccn2)C3)n1	0.936
